Measured values: article PMC7312786 (Biochemistry, 2018)
Like-named read-outs stand apart in the source and are kept apart here.

Experiments:
[1] = system: pol binding to DNA; settings: cited from earlier work
[2] = system: γH2AX in hpol η-proficient HAP-1 cells; assay: γH2AX immunoblotting, hpol η-proficient HAP-1 cells; type: cell-based, human; settings: CDDP alone (0.5 μM)
Summary of the method: (§1)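 HAP-1 cells treated with DMSO or 0.5 μM CDDP combined with 0.1 or 1 μM test compound. Pellets lysed at 4 °C in HEPES pH 7.5/Triton X-100 buffer with phosphatase and protease inhibitors. 30–40 μg protein run on 4–20% SDS-PAGE, transferred to nitrocellulose. Probed with anti-γH2AX (S139) 1:1500 and HRP anti-rabbit 1:4000; β-actin loading control; chemiluminescence. Bands normalized to β-actin, relative to DMSO; three biological replicates; t test.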

[3] = system: HAP-1 cells (hpol η-proficient, parental); assay: Cell viability; type: cell-based, human; settings: read-out: EC50 of CDDP, cell viability, parental HAP-1
Summary of the method: (§2)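 HAP-1 parental or CRISPR hpol η-null cells in IMDM with 10% FBS and 1% antibiotic/antimycotic, passage 8–10, seeded 5000 cells/well. Next day: CDDP 0–100 μM alone or with 0.1 or 1 μM test compound, 48 h. Cells washed twice in DPBS, then 2 μM Calcein-AM for 30 min at 25 °C; fluorescence ex 490/em 520 nm. Viability as % of untreated. […] Combination index by Chou–Talalay.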

[4] = system: γH2AX in hpol η-deficient HAP-1 cells; assay: γH2AX immunoblotting, hpol η-deficient HAP-1 cells; type: cell-based, human; settings: CDDP (0.5 μM)
Summary of the method: as §1

[5] = system: hpol η-deficient HAP-1 cells; assay: Cell viability; type: cell-based, human
Summary of the method: as §2

[6] = target: T1, hpol η (Homo sapiens, UniProt Q9Y253); settings: cited from earlier work
T1 sequence (Q9Y253 1-437): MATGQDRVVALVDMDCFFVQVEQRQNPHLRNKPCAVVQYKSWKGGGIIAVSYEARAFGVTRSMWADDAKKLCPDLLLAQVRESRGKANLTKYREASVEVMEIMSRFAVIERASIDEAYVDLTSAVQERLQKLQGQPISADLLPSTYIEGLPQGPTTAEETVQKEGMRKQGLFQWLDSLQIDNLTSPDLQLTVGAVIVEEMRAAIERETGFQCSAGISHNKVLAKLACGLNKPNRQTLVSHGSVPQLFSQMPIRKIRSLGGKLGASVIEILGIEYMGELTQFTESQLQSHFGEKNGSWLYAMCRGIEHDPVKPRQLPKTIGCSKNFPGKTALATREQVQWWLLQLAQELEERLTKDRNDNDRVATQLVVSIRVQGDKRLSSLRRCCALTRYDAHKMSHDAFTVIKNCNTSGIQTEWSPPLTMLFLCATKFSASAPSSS

For `CC(C)c1ccc2c(c1)c(SC(C)(C)C)c(CC(C)(C)C(=O)O)n2Cc1ccc(Cl)cc1` [MK-886], the “Impact on pol binding to DNA” value [1] is listed as “negligible impact”.

For `CCOc1nc2cccc(C(=O)OC(C)OC(=O)OC3CCCCC3)c2n1Cc1ccc(-c2ccccc2-c2nnn[nH]2)cc1` (stereo not shown) [candesartan cilexetil], the “Impact on pol binding to DNA” value [1] is given as “negligible impact”.

For `N.N.[Cl][Pt][Cl]` [CDDP, cis-diamminedichloroplatinum(II), reference compound], the “Amount of μH2AX” value [2] was “did not change substantially”, the EC50 ([3]; CDDP + 0.1 μM PNR-7-02) was 0.14 µM and the EC50 ([3]; CDDP + 1 μM PNR-7-02) was 0.12 µM. For the same molecule, the “Increase of μH2AX” value [4] was ~ 5 fold, the “Reduction of CDDP EC50 by loss of hpol η” value ([5]; hpol η-deficient versus parental HAP-1) was ~ 3 fold and the EC50 ([5]; read-out: EC50 of CDDP, cell viability, hpol η-deficient HAP-1, CDDP alone) was 0.1 µM.

For `O=C1NC(=S)NC(=O)C1=Cc1cn(C(=O)c2ccccc2Br)c2ccc(Cl)cc12` [PNR-3-51, 5-((1-(2-bromobenzoyl)-5-chloro-1H-indol-3-yl)methylene)-2-thioxodihydropyrimidine-4,6(1H,5H)-dione], the “Specificity for hpol η over other pols” value ([6]; over other TLS and DNA repair pols) is listed as “less than 2 fold” and the IC50 ([6]; read-out: IC50 against hpol η, previous publication) is listed as roughly 30 µM.
